From ChEMBL document CHEMBL4387724, “2-Pyridineformamide N(4)-ring incorporated thiosemicarbazones inhibit MCF-7 cells by inhibiting JNK pathway” (Bioorg Med Chem Lett, 2019)

What was measured:
[1] = test system: MCF7; assay: Cytotoxicity against human MCF7 cells assessed as reduction in cell growth incubated for 72 hrs by MTT assay; type: functional, cell-based; conditions: MCF7, 72 h
Method in brief: (§1)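 Cells grown in DMEM with 10% FBS and penicillin-streptomycin at 37 °C, 5% CO2, seeded at 3000 cells/well and attached overnight. Screening series given at 1, 3, 10, 100 μM; follow-up agent at 100 nM–3 μM; both 72 h, with 0.1% DMSO vehicle. MTT (5 mg/mL stock) added for 3 h at 37 °C, formazan dissolved in DMSO, absorbance read at 570 nm. Viability expressed as % of DMSO-treated wells from replicates.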

[2] = test system: A-431; assay: Cytotoxicity against human A431 cells assessed as reduction in cell growth incubated for 72 hrs by MTT assay; type: functional, cell-based; conditions: A-431, 72 h; method in brief: as §1
[3] = test system: A-375; assay: Cytotoxicity against human A375 cells assessed as reduction in cell growth incubated for 72 hrs by MTT assay; type: functional, cell-based; conditions: A-375, 72 h; method in brief: as §1
[4] = test system: HeLa; assay: Cytotoxicity against human HeLa cells assessed as reduction in cell growth incubated for 72 hrs by MTT assay; type: functional, cell-based; method in brief: as §1
[5] = test system: A-375; assay: Cytotoxicity against human A375 cells assessed as reduction in cell growth at 1 uM incubated for 72 hrs by MTT assay relative to control; type: functional; conditions: A-375, 72 h, read-out: GI; method in brief: as §1
[6] = test system: A-375; assay: Cytotoxicity against human A375 cells assessed as reduction in cell growth at 3 uM incubated for 72 hrs by MTT assay relative to control; type: functional; conditions: A-375, 72 h, read-out: GI; method in brief: as §1
[7] = test system: A-375; assay: Cytotoxicity against human A375 cells assessed as reduction in cell growth at 10 uM incubated for 72 hrs by MTT assay relative to control; type: functional; conditions: A-375, 72 h, read-out: GI; method in brief: as §1
[8] = test system: A-375; assay: Cytotoxicity against human A375 cells assessed as reduction in cell growth at 30 uM incubated for 72 hrs by MTT assay relative to control; type: functional; conditions: A-375, 72 h, read-out: GI
[9] = test system: A-375; assay: Cytotoxicity against human A375 cells assessed as reduction in cell growth at 100 uM incubated for 72 hrs by MTT assay relative to control; type: functional; conditions: A-375, 72 h, read-out: GI; method in brief: as §1
[10] = test system: A-431; assay: Cytotoxicity against human A431 cells assessed as reduction in cell growth at 1 uM incubated for 72 hrs by MTT assay relative to control; type: functional; conditions: A-431, 72 h, read-out: GI; method in brief: as §1
[11] = test system: A-431; assay: Cytotoxicity against human A431 cells assessed as reduction in cell growth at 3 uM incubated for 72 hrs by MTT assay relative to control; type: functional; conditions: A-431, 72 h, read-out: GI; method in brief: as §1
[12] = test system: A-431; assay: Cytotoxicity against human A431 cells assessed as reduction in cell growth at 10 uM incubated for 72 hrs by MTT assay relative to control; type: functional; conditions: A-431, 72 h, read-out: GI; method in brief: as §1
[13] = test system: A-431; assay: Cytotoxicity against human A431 cells assessed as reduction in cell growth at 30 uM incubated for 72 hrs by MTT assay relative to control; type: functional; conditions: A-431, 72 h, read-out: GI
[14] = test system: A-431; assay: Cytotoxicity against human A431 cells assessed as reduction in cell growth at 100 uM incubated for 72 hrs by MTT assay relative to control; type: functional; conditions: A-431, 72 h, read-out: GI; method in brief: as §1
[15] = test system: HeLa; assay: Cytotoxicity against human HeLa cells assessed as reduction in cell growth at 1 uM incubated for 72 hrs by MTT assay relative to control; type: functional; conditions: read-out: GI; method in brief: as §1
[16] = test system: HeLa; assay: Cytotoxicity against human HeLa cells assessed as reduction in cell growth at 3 uM incubated for 72 hrs by MTT assay relative to control; type: functional; conditions: read-out: GI; method in brief: as §1
[17] = test system: HeLa; assay: Cytotoxicity against human HeLa cells assessed as reduction in cell growth at 10 uM incubated for 72 hrs by MTT assay relative to control; type: functional; conditions: read-out: GI; method in brief: as §1
[18] = test system: HeLa; assay: Cytotoxicity against human HeLa cells assessed as reduction in cell growth at 30 uM incubated for 72 hrs by MTT assay relative to control; type: functional; conditions: read-out: GI
[19] = test system: HeLa; assay: Cytotoxicity against human HeLa cells assessed as reduction in cell growth at 100 uM incubated for 72 hrs by MTT assay relative to control; type: functional; conditions: read-out: GI; method in brief: as §1
[20] = test system: MCF7; assay: Cytotoxicity against human MCF7 cells assessed as reduction in cell growth at 1 uM incubated for 72 hrs by MTT assay relative to control; type: functional; conditions: MCF7, 72 h, read-out: GI; method in brief: as §1
[21] = test system: MCF7; assay: Cytotoxicity against human MCF7 cells assessed as reduction in cell growth at 3 uM incubated for 72 hrs by MTT assay relative to control; type: functional; conditions: MCF7, 72 h, read-out: GI; method in brief: as §1
[22] = test system: MCF7; assay: Cytotoxicity against human MCF7 cells assessed as reduction in cell growth at 10 uM incubated for 72 hrs by MTT assay relative to control; type: functional; conditions: MCF7, 72 h, read-out: GI; method in brief: as §1
[23] = test system: MCF7; assay: Cytotoxicity against human MCF7 cells assessed as reduction in cell growth at 30 uM incubated for 72 hrs by MTT assay relative to control; type: functional; conditions: MCF7, 72 h, read-out: GI
[24] = test system: MCF7; assay: Cytotoxicity against human MCF7 cells assessed as reduction in cell growth at 100 uM incubated for 72 hrs by MTT assay relative to control; type: functional; conditions: MCF7, 72 h, read-out: GI; method in brief: as §1

Compound | IC50 [1] [µM] | IC50 [2] [µM] | IC50 [3] [µM] | IC50 [4] [µM] | inhibition of growth at 1 µM [5] [%] | inhibition of growth at 3 µM [6] [%] | inhibition of growth at 10 µM [7] [%] | inhibition of growth at 30 µM [8] [%] | inhibition of growth at 100 µM [9] [%] | inhibition of growth at 1 µM [10] [%] | inhibition of growth at 3 µM [11] [%] | inhibition of growth at 10 µM [12] [%] | inhibition of growth at 30 µM [13] [%] | inhibition of growth at 100 µM [14] [%] | inhibition of growth at 1 µM [15] [%] | inhibition of growth at 3 µM [16] [%] | inhibition of growth at 10 µM [17] [%] | inhibition of growth at 30 µM [18] [%] | inhibition of growth at 100 µM [19] [%] | inhibition of growth at 1 µM [20] [%] | further results
N/C(=N\NC(=S)N1CCN(c2ccccn2)CC1)c1ccc(F)cn1 | 22 | 13.4 | 1.4 | 2 | 49.3 | 53.1 | 56.8 | 73.2 | 76.2 | 31.1 | 43 | 47.4 | 62.3 | 77.1 | 22.5 | 77.3 | 80 | 87 | 83 | 13.4 | inhibition of growth at 3 µM [21]: 27.1%; inhibition of growth at 10 µM [22]: 35.8%; inhibition of growth at 30 µM [23]: 58.6%; inhibition of growth at 100 µM [24]: 74.3%
Cc1ccnc(/C(N)=N/NC(=S)N2CCOCC2)c1 | > 100 | 6.8 | 1.6 | 38.5 | 43.2 | 66.6 | 86 | 87.4 | 90.6 | 33.6 | 35.5 | 62 | 74.6 | 82.8 | 39.1 | 44.7 | 49.1 | 45.2 | 82.7 | 1.22 | inhibition of growth at 3 µM [21]: 5.07%; inhibition of growth at 10 µM [22]: 6.86%; inhibition of growth at 30 µM [23]: 8.16%; inhibition of growth at 100 µM [24]: 12.8%
Cc1ccnc(/C(N)=N/NC(=S)N2CCCCCC2)c1 | 6.9 | 8 | 0.8 | 7 | 61.9 | 70 | 70.6 | 76.5 | 77 | 36.3 | 36.1 | 55.5 | 63.4 | 71 | 43.2 | 41.9 | 55.8 | 69.9 | 91.6 | 18.2 | inhibition of growth at 3 µM [21]: 36.3%; inhibition of growth at 10 µM [22]: 60.3%; inhibition of growth at 30 µM [23]: 75.9%; inhibition of growth at 100 µM [24]: 65.4%
N/C(=N\NC(=S)N1CCCCC1)c1ccccn1 | 8.5 | 6.9 | 0.68 | 3.8 | 72.5 | 86.5 | 85.8 | 87 | 88.5 | 24.4 | 27 | 68.1 | 79.7 | 85.6 | 15.5 | 49.2 | 55.7 | 76.9 | 86 | 15.4 | inhibition of growth at 3 µM [21]: 38.6%; inhibition of growth at 10 µM [22]: 53.1%; inhibition of growth at 30 µM [23]: 69.3%; inhibition of growth at 100 µM [24]: 77.7%
